MrgX1 ag = agonists of human MrgX1 receptor, primary screen, HEK293 cells, Fluo-4 calcium flux. 310,000 tested, 0.44% active. Mas-related G-protein coupled receptor member X1 (Homo sapiens), Q96LB2. B-score at 10 µM. Fluo-4 calcium fluorescence, agonist mode; hits give high values;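 active = calcium response B-score plate-corrected fluorescence ratio at least 3 library SD, with starting fluorescence B-score inside 5 SD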
Target sequence (Q96LB2 whole entry, looked up): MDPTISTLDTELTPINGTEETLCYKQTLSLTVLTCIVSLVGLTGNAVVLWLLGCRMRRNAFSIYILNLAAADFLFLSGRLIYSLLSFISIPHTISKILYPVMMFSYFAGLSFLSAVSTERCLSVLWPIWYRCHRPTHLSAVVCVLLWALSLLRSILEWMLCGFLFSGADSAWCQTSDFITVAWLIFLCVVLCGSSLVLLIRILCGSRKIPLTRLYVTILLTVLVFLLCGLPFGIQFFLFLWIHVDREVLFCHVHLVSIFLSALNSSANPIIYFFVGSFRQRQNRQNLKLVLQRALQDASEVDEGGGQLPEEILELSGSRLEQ
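Assay system: stable human MrgX1 HEK293 cell line. Quantity: 15,000 cells per well. Schedule: cells plated overnight, dye loaded 0.5 h 37 °C, 0.5 h room temperature. Detection: Fluo-4 NW calcium-flux fluorescence, kinetic read. Read-out basis: peak-minus-minimum fluorescence over baseline, converted to B scores. Control set: positive and negative control wells on each plate.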
MrgX1 antag = antagonists of human MrgX1 receptor, primary screen, HEK293 cells, Fluo-4 calcium flux; AID 588676, 2011; B-score at 10 µM; Mas-related G-protein coupled receptor member X1 (Homo sapiens), Q96LB2; 310,000 tested, 1.3% active; BAM8-22 antagonism; hits give low values;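 active = calcium-response B-score plate-corrected more than 3 library SD below zero, starting fluorescence within 5 deviations, no agonist response on first addition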;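 also: peak minus trough fluorescence over baseline after final BAM8-22 challenge near maximal dose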
MrgX1 allo act = positive allosteric modulators of MrgX1, primary screen, HEK293 cells, Fluo-4 calcium flux | 310,000 tested, 0.63% active | B-score at 10 µM | FDSS; hits give high values | AID 588675, 2011 | Mas-related G-protein coupled receptor member X1 (Homo sapiens), Q96LB2;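 active = plate-corrected calcium response at least 3 library SD above typical, normal starting fluorescence, not activating the receptor alone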;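 also: compound read alongside a low EC10 to EC30 dose of BAM8-22 agonist; peak minus trough fluorescence over baseline measured at the second addition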
RGS4 act = RGS4 potentiators or activators, primary screen, cell-based, HEK293 M3R inducible RGS4, calcium flux; carbachol calcium flux Fluo4; hits give low values; B-score at 10 µM; 310,000 tested, 0.92% active;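 active = B-score of the integrated calcium signal more than 4 SD below the library mean, with starting fluorescence not abnormally high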;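 also: negative B-score means reduced calcium response which marks RGS4 activation or potentiation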
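Detection: kinetic calcium fluorescence imaging with Fluo4-AM dye, 2 µM / Material: HEK293 cells with stable M3R and inducible RGS4 / Schedule: recording 10 s baseline at 1 Hz, 100 s post-agonist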
RGS4 block = RGS4 inhibitors, primary screen, cell-based, HEK293 M3R inducible RGS4, calcium flux | 310,000 tested, 0.45% active | Fluo-4 calcium flux; hits give high values; triggered by carbachol at its EC20 | Regulator of G-protein signaling 4 (Homo sapiens), P49798 | AID 463165, 2010 | B-score at 10 µM;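 active = B-score, a plate-corrected calcium signal, over three deviations above library mean, with baseline fluorescence within five deviations of library mean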;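 also: RGS4 expression induced by doxycycline in cells with stable M3 receptor; B-score is computed from the integrated fluorescence ratio over baseline after carbachol; higher B-score means a larger calcium signal and so more RGS4 inhibition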
Target sequence (P49798 whole entry, looked up): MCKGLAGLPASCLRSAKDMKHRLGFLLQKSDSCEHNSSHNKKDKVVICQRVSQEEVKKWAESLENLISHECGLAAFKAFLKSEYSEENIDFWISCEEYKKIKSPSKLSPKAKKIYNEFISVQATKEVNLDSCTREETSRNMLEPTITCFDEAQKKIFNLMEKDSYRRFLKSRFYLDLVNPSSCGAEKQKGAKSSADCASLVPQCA
The depositor's hits bear a star; i = inactive; . = no result given. An excerpt weighted towards active compounds, which were near 3.5% of everything screened.

SMILES	MrgX1 ag	MrgX1 antag	MrgX1 allo act	RGS4 act	RGS4 block
CCN(Cc1ccccc1)C(c1cccs1)c1nnnn1C1CCCCC1 (stereo unspecified)	i	i	i	i	i
COc1cc(-c2nnn(CC(=O)NC3CCS(=O)(=O)C3)n2)ccc1OCc1ccccc1 (stereo unspecified)	i	i	i	i	i
O=C(NN1CCOCC1)c1ccc(Br)cc1	i	i	i	i	i
Cc1nn2c3c(cnc2c1-c1ccccc1)C(=O)CC(c1ccco1)C3 (stereo unspecified)	i	i	i	i	i
Cc1ccc(OCC(=O)NCCNC(=O)c2ccc(C)nc2)cc1	i	i	i	i	i
CCOC(=O)C1CCCN(C2=NC(=O)/C(=C/c3ccc(O)c(OCC)c3)S2)C1 (stereo unspecified)	i	-4.5*	i	i	i
COc1cc(/C=C2\SC(=S)N(C(Cc3ccccc3)C(=O)O)C2=O)ccc1O (stereo unspecified)	56*	i	i	i	i
O=C(/C=C/c1cccc(Br)c1)NCC1CCCCC1	i	-7*	i	i	i
Nc1nc2ccc([N+](=O)[O-])cc2[nH]1	i	i	i	i	i
COc1ccc(-c2csc(NC(=O)c3ccc(OCC(=O)N4CCOCC4)c(OC)c3)n2)cc1OC	i	i	i	-8.8*	i
CCNCCC(=O)N1c2ccccc2Sc2ccc(C(F)(F)F)cc21	31*	i	i	-7.9*	i
CCOC(=O)c1cnc2sc3c(n2c1=O)CCCC3	i	-5.2*	i	.	.
COc1ccc(/C=C2\SC(=O)N(CCNC(=O)Cc3coc4cc(C)ccc34)C2=O)cc1OC	i	i	i	-8.5*	i
Cc1cccc(CN2CCCC(C(=O)Nc3ccc(-c4cscn4)cc3)C2)c1 (stereo unspecified)	i	i	i	-7.3*	i
Cc1cccc(C)c1NC(=O)CNC(=O)CNC(=O)c1ccc2c(c1)OCO2	i	i	i	i	i
COc1c(CC=C(C)C)c(O)cc2oc(=O)c3c4ccc(O)cc4oc3c12	i	-11*	i	i	i
CCNc1nc(NCC)nc(SCCOC(=O)Nc2ccccc2)n1	i	i	7.7*	i	i
CCOc1cc(/C=N/NC(=O)Cn2nc([N+](=O)[O-])cc2C)ccc1OCc1ccc(F)cc1	i	-4.9*	i	i	i
CC(C)(C)[C@H]1C=C(C(=O)N2CCN(Cc3ccccc3)CC2)O[C@@H](OCc2ccc(CO)cc2)C1	i	i	7.4*	i	i
N#CC1(NC(=O)Cn2cc(C(F)(F)F)cc(Cl)c2=O)CCCCC1	i	i	i	i	i
Cc1ccccc1CC1(CO)CCCN(Cc2cn[nH]c2-c2ccccc2)C1 (stereo unspecified)	i	i	i	i	i
CN1C(C(=O)NCc2cccc(C(F)(F)F)c2)CC2Cn3c(nc4cc5ccccc5cc43)C21 (stereo unspecified)	i	i	i	i	i
CC1CCN(C(=O)c2cc3nc(-c4ccccc4)cc(-c4ccccc4)n3n2)CC1	i	i	i	i	i
CCC(C)(C)NC(=O)C(c1ccco1)N(C(=O)Cn1nnc2ccccc21)c1ccc2c(c1)OCO2 (stereo unspecified)	i	i	8.9*	i	i
CCN1C(=O)/C(=C/C=C2/CCCN2C)OC1=S	27*	i	i	i	i
SMILES	MrgX1 ag	MrgX1 antag	MrgX1 allo act	RGS4 act	RGS4 block
c1ccc2c(N3CCCCC3)nc(N3CCCC3)nc2c1	i	i	i	i	i
CCOC(=O)CNC(=O)c1cc2c(=O)[nH]c3ccc(C)cc3c2s1	i	i	i	i	i
NC(=O)c1ccc(Oc2ncc(C(F)(F)F)cc2Cl)cc1	i	i	i	i	i
Cc1ccc(S(=O)(=O)Nc2c(Cl)c(Cl)c(O)c3ccccc23)cc1	i	i	i	i	5.5*
COc1ccc(/C=N/NC(=O)COc2ccc3ccccc3c2)c(C(=O)O)c1OC	i	-5.4*	i	i	i
CC(C)Cn1cnc2c(c(-c3ccccc3)c(-c3ccccc3)n2Cc2ccco2)c1=N	i	i	i	-11*	i
O=C(C[n+]1cc(-c2ccc(F)cc2)n2c1CCC2)N1c2ccccc2Sc2ccccc21	i	i	i	-9.7*	i
CC(=O)Nc1cccc(NC(=O)CSc2ncc(-c3ccc(Cl)cc3)n2Cc2ccco2)c1	i	i	i	-8.6*	i
O=[N+]([O-])c1ccc(Cl)c(S(=O)(=O)Nc2ccc(-c3ccc(N4CCCC4)nn3)cc2)c1	i	i	i	i	i
Cc1cc(C)c(C(=O)C(C)OC(=O)C2=COCCO2)cc1C (stereo unspecified)	i	i	7.6*	i	i
N#Cc1ccc(OCC(=O)NCC(c2cccs2)N2CCOCC2)cc1 (stereo unspecified)	i	i	i	i	i
CCOC(=O)COc1cccc2c(=O)n(CC(=O)N3CCCCC3)ccc12	i	i	i	i	i
CCC(C)Sc1nc2c(cnn2-c2ccc(C)cc2)c(=O)[nH]1 (stereo unspecified)	i	i	i	i	i
CC(C)N1C(=O)S/C(=C/c2ccc(Sc3nc4ccccc4[nH]3)o2)C1=O	i	-7*	i	i	i
COc1cc(NC(=O)c2ccccc2F)ccc1NC(=O)c1cc2ccccc2o1	i	i	i	i	i
O=C(NCc1ccco1)C1CCCN1C(=O)Nc1ccccc1 (stereo unspecified)	i	i	i	i	i
COc1ccc(Cl)cc1C(=O)NNC(=S)NC(=O)c1ccc(F)c(F)c1	i	-5.9*	i	i	i
O=C1C2CC=CCC2C(=O)N1c1ccc(NCCc2ccc(Cl)cc2)c([N+](=O)[O-])c1 (stereo unspecified)	i	i	i	i	i
NC(N)=N/N=C/c1ccc2cccc(OCc3ccccc3)c2n1	i	-5.3*	i	i	i
COc1cc2nc(Nc3ccc(C)c(Cl)c3)nc(N)c2cc1OC	i	i	i	i	i
CCc1cccc2c(C(=O)COC(=O)c3nn(C)c(=O)c4ccccc34)c[nH]c12	i	i	i	-7.3*	i
C=CCn1c(SCC(=O)N2CCOCC2)nnc1C(C)NC(=O)c1ccccc1 (stereo unspecified)	i	-5.4*	i	i	i
O=[N+]([O-])c1ccc(O)c(C=Nc2ccc3c(c2)OCCO3)c1	i	i	i	i	i
CCOC(=O)N1CCN(c2nc(N(c3ccccc3)c3ccccc3)nc(-n3ccnc3)n2)CC1	i	i	i	-7.1*	i

Compound activity (PubChem)
